Test results reported in ChEMBL document CHEMBL4627393, “Discovery of Potent, Selective, and State-Dependent NaV1.7 Inhibitors with Robust Oral Efficacy in Pain Models: Structure-Activity Relationship and Optimization of Chroman and Indane Aryl Sulfonamides” (J Med Chem, 2020).

Tests used:
[1] = Cmax in Sprague-Dawley rat at 1 mg/kg, iv measured upto 24 hrs by LC/MS-MS analysis; format: ADME, organism-based; parameters: dose 1 mg/kg, route intravenous; conditions: in vivo
[2] = Lipophilicity, log D of the compound; format: physicochemical; conditions: octanol/water
[3] = Metabolic stability in mouse liver microsomes assessed as metabolic rate at 1 uM preincubated for 5 mins followed by NADPH addition and measured up to 30 mins by LC/MS-MS analysis; format: ADME, Microsome; conditions: 0.5 h
[4] = Metabolic stability in rat liver microsomes assessed as metabolic rate at 1 uM preincubated for 5 mins followed by NADPH addition and measured up to 30 mins by LC/MS-MS analysis; format: ADME, Microsome; conditions: 0.5 h
[5] = Metabolic stability in human liver microsomes assessed as metabolic rate at 1 uM preincubated for 5 mins followed by NADPH addition and measured up to 30 mins by LC/MS-MS analysis; format: ADME, Microsome; conditions: 0.5 h
[6] = Cmax in BALB/c mouse at 1 mg/kg, iv measured upto 24 hrs by LC/MS-MS analysis; format: ADME, organism-based; parameters: dose 1 mg/kg, route intravenous; conditions: in vivo
[7] = AUClast in BALB/c mouse at 1 mg/kg, iv measured upto 24 hrs by LC/MS-MS analysis; format: ADME, organism-based; parameters: time < 24 hr, dose 1 mg/kg, route intravenous; conditions: in vivo
[8] = Half life in BALB/c mouse at 1 mg/kg, iv measured upto 24 hrs by LC/MS-MS analysis; format: ADME, organism-based; conditions: in vivo
[9] = Clearance in BALB/c mouse at 1 mg/kg, iv measured upto 24 hrs by LC/MS-MS analysis; format: ADME, organism-based; conditions: in vivo
[10] = Volume of distribution at steady state in BALB/c mouse at 1 mg/kg, iv measured upto 24 hrs by LC/MS-MS analysis; format: ADME, organism-based; conditions: in vivo, read-out: Vdss
Summary of the method: (§1)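 Pharmacokinetics were run with an IV dose of 1 mg/kg and a PO dose of 10 mg/kg. Parameters reported were AUClast, Cmax, CL, T1/2, Vss and %F.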

[11] = Cmax in BALB/c mouse at 10 mg/kg, po measured upto 24 hrs by LC/MS-MS analysis; format: ADME, organism-based; parameters: dose 10 mg/kg, route oral; conditions: in vivo
[12] = AUClast in BALB/c mouse at 10 mg/kg, po measured upto 24 hrs by LC/MS-MS analysis; format: ADME, organism-based; parameters: dose 10 mg/kg, time < 24 hr, route oral; conditions: in vivo
[13] = Oral bioavailability in BALB/c mouse at 10 mg/kg measured upto 24 hrs by LC/MS-MS analysis; format: ADME, organism-based; conditions: in vivo; summary of the method: as §1
[14] = Metabolic stability in dog liver microsomes assessed as metabolic rate at 1 uM preincubated for 5 mins followed by NADPH addition and measured up to 30 mins by LC/MS-MS analysis; format: ADME, Canis lupus familiaris, Microsome; conditions: 0.5 h
[15] = Metabolic stability in monkey liver microsomes assessed as metabolic rate at 1 uM preincubated for 5 mins followed by NADPH addition and measured up to 30 mins by LC/MS-MS analysis; format: ADME, Macaca mulatta, Microsome; conditions: rhesus monkey, 0.5 h
[16] = Apparent permeability across apical to basolateral side in human Caco2 cells; format: ADME, cell-based; conditions: Caco-2
[17] = Apparent permeability across basolateral to apical side in human Caco2 cells; format: ADME, cell-based; conditions: Caco-2
[18] = AUClast in Sprague-Dawley rat at 1 mg/kg, iv measured upto 24 hrs by LC/MS-MS analysis; format: ADME, organism-based; parameters: dose 1 mg/kg, time < 24 hr, route intravenous; conditions: in vivo
[19] = Half life in Sprague-Dawley rat at 1 mg/kg, iv measured upto 24 hrs by LC/MS-MS analysis; format: ADME, organism-based; conditions: in vivo
[20] = Clearance in Sprague-Dawley rat at 1 mg/kg, iv measured upto 24 hrs by LC/MS-MS analysis; format: ADME, organism-based; conditions: in vivo
[21] = Volume of distribution at steady state in Sprague-Dawley rat at 1 mg/kg, iv measured upto 24 hrs by LC/MS-MS analysis; format: ADME, organism-based; conditions: in vivo, read-out: Vdss
[22] = Cmax in Sprague-Dawley rat at 10 mg/kg, po measured upto 24 hrs by LC/MS-MS analysis; format: ADME, organism-based; parameters: dose 10 mg/kg, route oral; conditions: in vivo
[23] = AUClast in Sprague-Dawley rat at 10 mg/kg, po measured upto 24 hrs by LC/MS-MS analysis; format: ADME, organism-based; parameters: time < 24 hr, dose 10 mg/kg, route oral; conditions: in vivo
[24] = Oral bioavailability in Sprague-Dawley rat at 10 mg/kg measured upto 24 hrs by LC/MS-MS analysis; format: ADME, organism-based; conditions: in vivo; summary of the method: as §1
[25] = Drug concentration in brain of formalin-induced C57BL/6 mouse model of nociceptive pain at 30 mg/kg, […]; format: ADME, organism-based; conditions: po
[26] = Unbound drug concentration in plasma of formalin-induced C57BL/6 mouse model of nociceptive pain at 3 mg/kg, po administered 30 mins before formalin stimulation and measured after 40 mins; format: ADME, organism-based; conditions: in vivo
Summary of the method: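 Mice were dosed orally at 3 mg/kg 30 min before formalin challenge. Nociceptive behaviour was scored at 0–5 min (phase I) and 10–40 min (phase II). Plasma was collected at the end of the study, and the unbound drug concentration was determined.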

[27] = Tmax in male cynomolgus monkey at 150 mg/kg, po; format: ADME, organism-based, Macaca fascicularis; conditions: in vivo
Summary of the method: (§2)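 Cynomolgus monkeys, 3 male and 3 female, were given a single oral gavage dose of 150 mg/kg. Animals were watched for emesis. Tmax was recorded separately for males and females.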

[28] = Tmax in female cynomolgus monkey at 150 mg/kg, po; format: ADME, organism-based, Macaca fascicularis; conditions: in vivo; summary of the method: as §2
[29] = Cmax in male cynomolgus monkey at 150 mg/kg, po; format: ADME, organism-based, Macaca fascicularis; parameters: dose 150 mg/kg, route oral; conditions: in vivo
[30] = Cmax in female cynomolgus monkey at 150 mg/kg, po; format: ADME, organism-based, Macaca fascicularis; parameters: dose 150 mg/kg, route oral; conditions: in vivo
[31] = AUClast in male cynomolgus monkey at 150 mg/kg, po; format: ADME, organism-based, Macaca fascicularis; parameters: dose 150 mg/kg, route oral, time 0 - last; conditions: in vivo
[32] = AUClast in female cynomolgus monkey at 150 mg/kg, po; format: ADME, organism-based, Macaca fascicularis; parameters: dose 150 mg/kg, time 0 - last, route oral; conditions: in vivo

Cmax [1]: 2.5 µM | logD [2]: 2.4 | Drug metabolism [3]: 0.03 nmol/min/mg | Drug metabolism [4]: 0.04 nmol/min/mg | Drug metabolism [5]: 0.03 nmol/min/mg | Cmax [6]: 2 µM | AUC(0-t) at 24 h [7]: 8.5 µM·h | half-life [8]: 2.8 h | clearance [9]: 3.3 mL/min/kg | Vd [10]: 0.8 L/kg | Cmax [11]: 18 µM | AUC(0-t) at 24 h [12]: 84 µM·h | bioavailability [13]: 99% | Drug metabolism [14]: 0.02 nmol/min/mg | Drug metabolism [15]: 0.03 nmol/min/mg | Papp A→B [16]: 31.5 ×10⁻⁶ cm/s | Papp B→A [17]: 36.7 ×10⁻⁶ cm/s | AUC(0-t) at 24 h [18]: 7.9 µM·h | half-life [19]: 2.7 h | clearance [20]: 4.9 mL/min/kg | Vd [21]: 1 L/kg | Cmax [22]: 10.9 µM | AUC(0-t) at 24 h [23]: 46 µM·h | bioavailability [24]: 58% | concentration at 40 min [25]: 2.1 µM | Cp(f) [26]: 0.343 µM | Tmax [27]: 2 h | Tmax [28]: 1.5 h | Cmax [29]: 66 µM | Cmax [30]: 69 µM | AUC(0-t) [31]: 684 µM·h | AUC(0-t) [32]: 601 µM·h
Compound: Cn1nccc1-c1cc(C(F)(F)F)ccc1[C@H]1CCc2cc(S(=O)(=O)Nc3ncccn3)ccc21
